Results reported in ChEMBL document CHEMBL3098034, “Synthesis and biological evaluation of α-hydroxyalkylphosphonates as new antimicrobial agents” (Bioorg Med Chem Lett, 2014).
Converted amounts (≈) assume the structure as drawn. The source made the active and inactive calls. The rule behind the calls is not given here.

Legend:
Staphylococcus aureus [1] = experiment: Antibacterial activity against Staphylococcus aureus ATCC 29213 at 10 ug by disc diffusion method; type: functional; conditions: for zone of inhibition at 10 µg/disc: read-out: IZ
Bacillus cereus [2] = experiment: Antibacterial activity against Bacillus cereus ATCC 11778 at 10 ug by disc diffusion method; type: functional; conditions: for zone of inhibition at 10 µg/disc: read-out: IZ
Pseudomonas aeruginosa [3] = experiment: Antibacterial activity against multidrug-resistant Pseudomonas aeruginosa PAO1 at 10 ug by disc diffusion method; type: functional; conditions: for zone of inhibition at 10 µg/disc: read-out: IZ
[4] = tested on: Stenotrophomonas maltophilia; experiment: Antibacterial activity against multidrug-resistant Stenotrophomonas maltophilia D457R at 10 ug by disc diffusion method; type: functional; conditions: for zone of inhibition at 10 µg/disc: read-out: IZ
[5] = tested on: Acinetobacter haemolyticus; experiment: Antibacterial activity against vancomycin-resistant Acinetobacter haemolyticus BW62 at 10 ug by disc diffusion method; type: functional; conditions: for zone of inhibition at 10 µg/disc: read-out: IZ
Escherichia coli [6] = experiment: Antibacterial activity against ESBL-producing Escherichia coli BW55 at 10 ug by disc diffusion method; type: functional; conditions: for zone of inhibition at 10 µg/disc: read-out: IZ
Escherichia coli [7] = experiment: Antibacterial activity against multidrug-resistant Escherichia coli BW54 at 10 ug by disc diffusion method; type: functional; conditions: for zone of inhibition at 10 µg/disc: read-out: IZ
Staphylococcus aureus [8] = experiment: Bactericidal activity against methicillin-resistant Staphylococcus aureus BW61 after 24 hrs by CFU counting assay; type: functional; conditions: BW61, 24 h
How it was run: (§1)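 MBC (lowest concentration killing the pathogen) determined per CLSI specifications, with fosfomycin, ceftriaxone, ciprofloxacin and chloramphenicol run as reference drugs; S. aureus ATCC 29213 used as quality-control strain.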

Staphylococcus aureus [9] = experiment: Bactericidal activity against Staphylococcus aureus ATCC 29213 after 24 hrs by CFU counting assay; type: functional; conditions: ATCC 29213, 24 h; how it was run: as §1
Bacillus cereus [10] = experiment: Bactericidal activity against Bacillus cereus ATCC 11778 after 24 hrs by CFU counting assay; type: functional; conditions: ATCC 11778, 24 h; how it was run: as §1
Pseudomonas aeruginosa [11] = experiment: Bactericidal activity against multidrug-resistant Pseudomonas aeruginosa PAO1 after 24 hrs by CFU counting assay; type: functional; conditions: PAO1, 24 h; how it was run: as §1
[12] = tested on: Stenotrophomonas maltophilia; experiment: Bactericidal activity against multidrug-resistant Stenotrophomonas maltophilia D457R after 24 hrs by CFU counting assay; type: functional; how it was run: as §1
[13] = tested on: Acinetobacter haemolyticus; experiment: Bactericidal activity against vancomycin-resistant Acinetobacter haemolyticus BW62 after 24 hrs by CFU counting assay; type: functional; conditions: BW62, 24 h; how it was run: as §1
Escherichia coli [14] = experiment: Bactericidal activity against ESBL-producing Escherichia coli BW55 after 24 hrs by CFU counting assay; type: functional; conditions: BW55, 24 h; how it was run: as §1
Escherichia coli [15] = experiment: Bactericidal activity against multidrug-resistant Escherichia coli BW54 after 24 hrs by CFU counting assay; type: functional; conditions: BW54, 24 h; how it was run: as §1
Staphylococcus aureus [16] = experiment: Antibacterial activity against methicillin-resistant Staphylococcus aureus BW61 after 24 hrs by broth microdilution method; type: functional; conditions: BW61, 24 h
How it was run: (§2)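 MIC (lowest concentration preventing growth) determined per CLSI specifications, with fosfomycin, ceftriaxone, ciprofloxacin and chloramphenicol run as reference drugs; S. aureus ATCC 29213 used as quality-control strain.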

Staphylococcus aureus [17] = experiment: Antibacterial activity against Staphylococcus aureus ATCC 29213 after 24 hrs by broth microdilution method; type: functional; conditions: ATCC 29213, 24 h; how it was run: as §2
Bacillus cereus [18] = experiment: Antibacterial activity against Bacillus cereus ATCC 11778 after 24 hrs by broth microdilution method; type: functional; conditions: ATCC 11778, 24 h; how it was run: as §2
Pseudomonas aeruginosa [19] = experiment: Antibacterial activity against multidrug-resistant Pseudomonas aeruginosa PAO1 after 24 hrs by broth microdilution method; type: functional; conditions: PAO1, 24 h; how it was run: as §2
[20] = tested on: Stenotrophomonas maltophilia; experiment: Antibacterial activity against multidrug-resistant Stenotrophomonas maltophilia D457R after 24 hrs by broth microdilution method; type: functional; how it was run: as §2
[21] = tested on: Acinetobacter haemolyticus; experiment: Antibacterial activity against vancomycin-resistant Acinetobacter haemolyticus BW62 after 24 hrs by broth microdilution method; type: functional; conditions: BW62, 24 h; how it was run: as §2
Escherichia coli [22] = experiment: Antibacterial activity against ESBL-producing Escherichia coli BW55 after 24 hrs by broth microdilution method; type: functional; conditions: BW55, 24 h; how it was run: as §2
Escherichia coli [23] = experiment: Antibacterial activity against multidrug-resistant Escherichia coli BW54 after 24 hrs by broth microdilution method; type: functional; conditions: BW54, 24 h; how it was run: as §2
Human alphaherpesvirus 2 = experiment: Antiviral activity against Herpes simplex virus 2 G; type: functional, organism-based; conditions: Human alphaherpesvirus 2, strain G

Row | SMILES | Activity (Staphylococcus aureus [1]) | Activity (Bacillus cereus [2]) | Activity [5] | Activity (Escherichia coli [7]) | MBC (Staphylococcus aureus [8]) | MBC (Staphylococcus aureus [9]) | MBC (Bacillus cereus [10]) | MBC (Pseudomonas aeruginosa [11]) | MBC [12] | MBC [13] | MBC (Escherichia coli [14]) | MBC (Escherichia coli [15]) | MIC (Staphylococcus aureus [16]) | MIC (Staphylococcus aureus [17]) | MIC (Bacillus cereus [18]) | MIC (Pseudomonas aeruginosa [19]) | MIC [20] | MIC [21] | MIC (Escherichia coli [22]) | MIC (Escherichia coli [23]) | other results
1 | C[C@H](Cl)[C@](O)(c1ccccc1)P1(=O)OCC(C)(C)CO1 | inactive | inactive | inactive | inactive | – | – | – | – | – | – | – | – | – | – | – | – | – | – | – | – | Activity (Pseudomonas aeruginosa [3]): inactive; zone of inhibition at 10 µg/disc [4]: 7 mm; Activity (Escherichia coli [6]): inactive
2 | CC1(C)COP(=O)([C@@](C)(O)CCl)OC1 | inactive | inactive | inactive | inactive | – | – | – | – | – | – | – | – | – | – | – | – | – | – | – | – | Activity (Pseudomonas aeruginosa [3]): inactive; Activity [4]: inactive; Activity (Escherichia coli [6]): inactive
3 | O=P(Oc1ccccc1)(Oc1ccccc1)[C@](O)(CCl)c1ccccc1 | inactive | – | – | – | 64 µg/mL (≈ 165 µM) | 64 µg/mL (≈ 165 µM) | 32 µg/mL (≈ 82.3 µM) | 64 µg/mL (≈ 165 µM) | 64 µg/mL (≈ 165 µM) | 64 µg/mL (≈ 165 µM) | 64 µg/mL (≈ 165 µM) | 64 µg/mL (≈ 165 µM) | 64 µg/mL (≈ 165 µM) | 64 µg/mL (≈ 165 µM) | 64 µg/mL (≈ 165 µM) | 64 µg/mL (≈ 165 µM) | 64 µg/mL (≈ 165 µM) | 64 µg/mL (≈ 165 µM) | 64 µg/mL (≈ 165 µM) | 64 µg/mL (≈ 165 µM) | zone of inhibition at 10 µg/disc (Bacillus cereus [2]): 7 mm; zone of inhibition at 10 µg/disc (Pseudomonas aeruginosa [3]): 7 mm; zone of inhibition at 10 µg/disc [4]: 7 mm; zone of inhibition at 10 µg/disc [5]: 8 mm; zone of inhibition at 10 µg/disc (Escherichia coli [6]): 10 mm; zone of inhibition at 10 µg/disc (Escherichia coli [7]): 9 mm
4 | C[C@](O)(CCl)P(=O)(Oc1ccccc1)Oc1ccccc1 | – | – | – | – | 256 µg/mL (≈ 784 µM) | ≥ 256 µg/mL | 128 µg/mL (≈ 392 µM) | 256 µg/mL (≈ 784 µM) | ≥ 256 µg/mL | ≥ 256 µg/mL | 256 µg/mL (≈ 784 µM) | ≥ 256 µg/mL | 128 µg/mL (≈ 392 µM) | 128 µg/mL (≈ 392 µM) | 64 µg/mL (≈ 196 µM) | 64 µg/mL (≈ 196 µM) | 128 µg/mL (≈ 392 µM) | 64 µg/mL (≈ 196 µM) | 64 µg/mL (≈ 196 µM) | 128 µg/mL (≈ 392 µM) | zone of inhibition at 10 µg/disc (Staphylococcus aureus [1]): 9 mm; zone of inhibition at 10 µg/disc (Bacillus cereus [2]): 12 mm; zone of inhibition at 10 µg/disc (Pseudomonas aeruginosa [3]): 7 mm; Activity [4]: inactive; zone of inhibition at 10 µg/disc [5]: 8 mm; zone of inhibition at 10 µg/disc (Escherichia coli [6]): 7 mm; zone of inhibition at 10 µg/disc (Escherichia coli [7]): 8 mm
5 | Nc1ncnc2c1ncn2CCOCP(=O)(O)O [ADEFOVIR] | – | – | – | – | – | – | – | – | – | – | – | – | – | – | – | – | – | – | – | – | IC50 (Human alphaherpesvirus 2): 77 µM
6 | O=C(O)c1cn(C2CC2)c2cc(N3CCNCC3)c(F)cc2c1=O [CIPROFLOXACIN] | – | – | – | – | 4 µg/mL (≈ 12.1 µM) | 4 µg/mL (≈ 12.1 µM) | 4 µg/mL (≈ 12.1 µM) | 4 µg/mL (≈ 12.1 µM) | 256 µg/mL (≈ 773 µM) | 4 µg/mL (≈ 12.1 µM) | 1 µg/mL (≈ 3.02 µM) | 4 µg/mL (≈ 12.1 µM) | 4 µg/mL (≈ 12.1 µM) | 4 µg/mL (≈ 12.1 µM) | 4 µg/mL (≈ 12.1 µM) | 4 µg/mL (≈ 12.1 µM) | 4 µg/mL (≈ 12.1 µM) | 4 µg/mL (≈ 12.1 µM) | – | – | –
7 | O=P(Oc1ccccc1)(Oc1ccccc1)[C@@]1(O)c2ccccc2C[C@@H]1Cl (mixture of isomers) | – | inactive | inactive | inactive | 256 µg/mL | 256 µg/mL | 256 µg/mL | 256 µg/mL | 256 µg/mL | 256 µg/mL | 256 µg/mL | 256 µg/mL | 256 µg/mL | 256 µg/mL | 128 µg/mL | 128 µg/mL | 128 µg/mL | 128 µg/mL | 128 µg/mL | 128 µg/mL | zone of inhibition at 10 µg/disc (Staphylococcus aureus [1]): 5 mm; zone of inhibition at 10 µg/disc (Pseudomonas aeruginosa [3]): 9 mm; Activity [4]: inactive; zone of inhibition at 10 µg/disc (Escherichia coli [6]): 8 mm
8 | CO/N=C(\C(=O)N[C@@H]1C(=O)N2C(C(=O)O)=C(CSc3nc(=O)c(O)nn3C)CS[C@H]12)c1csc(N)n1 [CEFTRIAXONE] | – | – | – | – | 4 µg/mL (≈ 7.21 µM) | 4 µg/mL (≈ 7.21 µM) | 64 µg/mL (≈ 115 µM) | 128 µg/mL (≈ 231 µM) | 128 µg/mL (≈ 231 µM) | 4 µg/mL (≈ 7.21 µM) | 64 µg/mL (≈ 115 µM) | 0.5 µg/mL (≈ 0.902 µM) | 4 µg/mL (≈ 7.21 µM) | 4 µg/mL (≈ 7.21 µM) | 32 µg/mL (≈ 57.7 µM) | 128 µg/mL (≈ 231 µM) | 64 µg/mL (≈ 115 µM) | 4 µg/mL (≈ 7.21 µM) | 32 µg/mL (≈ 57.7 µM) | ≤ 0.5 µg/mL | –
